# Data taken from ChEMBL document CHEMBL1921745, “CCR2 receptor antagonists: optimization of biaryl sulfonamides to increase activity in whole blood” (Bioorg Med Chem Lett, 2011).
# Key:
# [1] = biological target: T1, C-C chemokine receptor type 2 (Homo sapiens, UniProt P41597); test: Antagonist activity at CCR2 receptor in human whole blood assessed as inhibition of MCP-1 induced monocyte shape change pretreated for 15 mins before MCP-1 challenge measured after 5 mins by flow cytometry; assay type: functional, tissue-based; conditions: read-out: pA2 (converted)
# Summary of the method: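 Fresh blood from healthy human donors, preincubated 15 minutes with antagonist, then stimulated 5 minutes with a range of MCP-1 concentrations. Samples fixed rapidly and analysed by flow cytometry for increase in monocyte side scatter, plotted against MCP-1 concentration. pA2 derived by comparison with the MCP-1 dose response in vehicle-treated blood.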
# Target sequence in this assay (P41597 whole entry): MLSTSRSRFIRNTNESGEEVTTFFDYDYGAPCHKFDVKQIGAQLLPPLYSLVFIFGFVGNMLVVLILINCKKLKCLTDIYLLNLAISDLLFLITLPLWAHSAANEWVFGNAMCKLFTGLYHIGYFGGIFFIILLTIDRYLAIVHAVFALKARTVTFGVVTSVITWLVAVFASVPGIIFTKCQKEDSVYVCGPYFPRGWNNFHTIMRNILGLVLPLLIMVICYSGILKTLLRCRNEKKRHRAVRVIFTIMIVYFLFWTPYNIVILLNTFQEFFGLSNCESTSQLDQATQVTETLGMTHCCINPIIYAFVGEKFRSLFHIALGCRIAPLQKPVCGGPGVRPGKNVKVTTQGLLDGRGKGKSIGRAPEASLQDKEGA
# [2] = biological target: T1, C-C chemokine receptor type 2; test: Antagonist activity at human CCR2 receptor expressed in CHO cells assessed as inhibition of MCP1-induced [35S]-GTPgammaS binding after 3 hrs in presence of 5% human serum albumin; assay type: functional, cell-based
# Summary of the method: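 GTPγS functional assay at CCR2 run side by side with the HSA-free primary assay. HSA present at 0.2% w/v, described as 5% of physiological concentration.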
# Target sequence in this assay (P41597 whole entry): as above
# [3] = biological target: T1, C-C chemokine receptor type 2; test: Ratio of IC50 for human CCR2 receptor in presence of 5% human serum to IC50 for human CCR2 receptor
# Target sequence in this assay (P41597 whole entry, looked up): as the sequence (P41597 whole entry) above
# [4] = biological target: T1, C-C chemokine receptor type 2; test: Antagonist activity at human CCR2 receptor expressed in CHO cells assessed as inhibition of MCP1-induced [35S]-GTPgammaS binding after 3 hrs; assay type: functional, cell-based
# Target sequence in this assay (P41597 whole entry): as above
# [5] = Volume of distribution at steady state in rat at 1 mg/kg, iv and 1.5 mg/kg, po; assay type: ADME, organism-based; conditions: in vivo, read-out: Vdss
# [6] = biological target: T2, C-C chemokine receptor type 4 (Homo sapiens, UniProt P51679); test: Antagonist activity at CCR4; assay type: functional
# T2 sequence (P51679 whole entry): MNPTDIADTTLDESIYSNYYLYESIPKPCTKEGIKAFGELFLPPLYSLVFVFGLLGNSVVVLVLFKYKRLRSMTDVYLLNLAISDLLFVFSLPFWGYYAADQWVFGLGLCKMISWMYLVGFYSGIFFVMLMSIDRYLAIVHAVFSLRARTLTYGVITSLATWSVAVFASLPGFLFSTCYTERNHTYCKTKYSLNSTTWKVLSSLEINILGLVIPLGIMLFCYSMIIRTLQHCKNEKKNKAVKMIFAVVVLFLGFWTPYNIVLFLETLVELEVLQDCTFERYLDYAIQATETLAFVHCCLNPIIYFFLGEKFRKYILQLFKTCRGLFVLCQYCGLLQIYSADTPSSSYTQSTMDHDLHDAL
# Mus musculus = test: Reduction of monocyte recruitment in CCR2 deficient C57BL/6 mouse thioglycolate-induced peritonitis model at 40 mg/kg, po administered 3 hrs before thioglycolate challenge relative to control; assay type: functional; set-up: scale not given: the % may be the effect or the level left; conditions: in the assay text read “humanized CCR2 knock-in” for “CCR2 deficient”
# Summary of the method: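 Thioglycolate-induced peritonitis model in humanized CCR2 knock-in mice. Antagonist given orally at 40 mg/kg and monocyte recruitment compared with a vehicle group.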
# [7] = Clearance in rat at 1 mg/kg, iv and 1.5 mg/kg, po; assay type: ADME, organism-based; conditions: in vivo
# [8] = Oral bioavailability in rat at 1.5 mg/kg; assay type: ADME, organism-based; conditions: in vivo
# [9] = Cmax in rat at 1 mg/kg, iv and 1.5 mg/kg, po; assay type: ADME, organism-based; conditions: in vivo
# [10] = Half life in rat at 1 mg/kg, iv and 1.5 mg/kg, po; assay type: ADME, organism-based; conditions: in vivo
# [11] = Cmax in satellite C57BL/6 mouse at 40 mg/kg, po; assay type: ADME, organism-based; set-up: dose 40 mg/kg, route oral; conditions: in vivo
# Summary of the method: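 Female C57Bl/6 satellite mice from the peritonitis study were given 40 mg/kg orally, with blood levels followed over about 7 hours.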
# [12] = biological target: Voltage-gated inwardly rectifying potassium channel KCNH2 (Homo sapiens, UniProt Q12809); test: Inhibition of human ERG
# [13] = Lipophilicity, log D of the compound; assay type: physicochemical; conditions: octanol/water
# [14] = biological target: T3, C-C chemokine receptor type 1 (Homo sapiens, UniProt P32246); test: Antagonist activity at CCR1; assay type: functional
# T3 sequence (P32246 whole entry): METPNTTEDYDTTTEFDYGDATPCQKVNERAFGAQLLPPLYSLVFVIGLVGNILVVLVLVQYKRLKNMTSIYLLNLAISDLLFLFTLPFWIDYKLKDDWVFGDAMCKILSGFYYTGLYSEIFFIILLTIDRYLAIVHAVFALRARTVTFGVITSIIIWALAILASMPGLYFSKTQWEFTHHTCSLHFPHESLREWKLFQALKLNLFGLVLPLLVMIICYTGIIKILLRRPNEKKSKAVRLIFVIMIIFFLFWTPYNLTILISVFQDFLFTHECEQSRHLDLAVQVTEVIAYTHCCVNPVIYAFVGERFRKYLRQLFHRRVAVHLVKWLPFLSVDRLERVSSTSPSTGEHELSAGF
# [15] = Volume of distribution at steady state in rat at 1 mg/kg, iv and 2 mg/kg, po; assay type: ADME, organism-based; conditions: in vivo, read-out: Vdss
# [16] = Oral bioavailability in rat at 2 mg/kg; assay type: ADME, organism-based; conditions: in vivo
# [17] = Clearance in rat at 1 mg/kg, iv and 2 mg/kg, po; assay type: ADME, organism-based; conditions: in vivo
# [18] = Cmax in rat at 1 mg/kg, iv and 2 mg/kg, po; assay type: ADME, organism-based; conditions: in vivo
# [19] = Half life in rat at 1 mg/kg, iv and 2 mg/kg, po; assay type: ADME, organism-based; conditions: in vivo
# Voltage-gated inwardly rectifying potassium channel KCNH2, sequence (Q12809 whole entry): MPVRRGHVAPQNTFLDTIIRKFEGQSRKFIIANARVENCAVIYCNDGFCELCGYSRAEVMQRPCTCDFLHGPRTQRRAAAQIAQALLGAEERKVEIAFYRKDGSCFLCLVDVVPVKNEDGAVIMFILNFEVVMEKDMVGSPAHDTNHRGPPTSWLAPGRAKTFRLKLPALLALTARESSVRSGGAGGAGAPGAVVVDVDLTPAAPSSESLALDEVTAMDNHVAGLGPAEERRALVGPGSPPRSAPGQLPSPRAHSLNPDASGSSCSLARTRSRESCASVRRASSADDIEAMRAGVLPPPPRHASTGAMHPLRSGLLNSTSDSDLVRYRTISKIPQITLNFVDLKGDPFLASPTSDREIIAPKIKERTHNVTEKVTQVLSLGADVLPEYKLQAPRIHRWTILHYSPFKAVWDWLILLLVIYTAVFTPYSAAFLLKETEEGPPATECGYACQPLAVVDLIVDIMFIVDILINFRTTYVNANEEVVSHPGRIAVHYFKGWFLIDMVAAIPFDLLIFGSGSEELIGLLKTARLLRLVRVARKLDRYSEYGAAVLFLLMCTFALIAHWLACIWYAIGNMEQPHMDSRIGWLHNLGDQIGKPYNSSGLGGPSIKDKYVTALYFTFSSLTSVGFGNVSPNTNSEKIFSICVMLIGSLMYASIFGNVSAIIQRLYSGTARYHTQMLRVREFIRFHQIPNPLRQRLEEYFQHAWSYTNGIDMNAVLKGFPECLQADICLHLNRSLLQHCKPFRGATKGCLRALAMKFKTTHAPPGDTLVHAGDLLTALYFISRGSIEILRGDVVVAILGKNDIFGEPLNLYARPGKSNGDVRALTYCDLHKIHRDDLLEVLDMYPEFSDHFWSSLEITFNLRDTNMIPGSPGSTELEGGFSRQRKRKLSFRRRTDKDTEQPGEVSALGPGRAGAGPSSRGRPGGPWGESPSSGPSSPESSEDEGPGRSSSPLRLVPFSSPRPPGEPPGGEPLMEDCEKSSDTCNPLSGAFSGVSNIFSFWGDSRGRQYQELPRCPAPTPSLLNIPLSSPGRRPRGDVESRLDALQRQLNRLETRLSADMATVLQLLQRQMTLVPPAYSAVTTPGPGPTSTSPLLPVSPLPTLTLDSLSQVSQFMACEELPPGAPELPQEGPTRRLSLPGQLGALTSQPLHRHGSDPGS
SMILES,Kb [1] [nM],Ki [2] [nM],fold change (FC) [3],Ki [4] [nM],further results
O=C(NCCN1CCCCC1)c1ccc(Oc2ncc(Cl)cc2NS(=O)(=O)c2ccc(Cl)c(Cl)c2)cc1,1580,20,1.5,13,–
O=C(NCCN1CCCC1)c1ccccc1Oc1ncc(Cl)cc1NS(=O)(=O)c1ccc(Cl)c(Cl)c1,–,2510,4,631,–
COc1cc(C(=O)NCCN2CCCC2)ccc1Oc1ccc(Cl)cc1NS(=O)(=O)c1ccc(Cl)c(C(F)(F)F)c1,251,–,–,6,Vd [5]: 2.7 L/kg; IC50 [6]: > 10000 nM; Activity (Mus musculus): 56%; clearance [7]: 17 mL/min/kg; bioavailability [8]: 37%; Cmax [9]: 652 ng/mL; half-life [10]: 3.9 h; Cmax [11]: 1970 ng/mL; IC50 [12]: 25100 nM; logD [13]: 2.3; IC50 [14]: > 25100 nM
Cc1cc(C(=O)NCCN2CCCC2)ccc1Oc1ccc(Cl)cc1NS(=O)(=O)c1ccc(Cl)c(C(F)(F)F)c1,501,–,–,8,–
COc1cc(C(=O)NCCN2CCCCC2)ccc1Oc1ccc(Cl)cc1NS(=O)(=O)c1ccc(Cl)c(C(F)(F)F)c1,1000,–,–,25,–
O=C(NCCN1CCNCC1)c1ccc(Oc2ncc(Cl)cc2NS(=O)(=O)c2ccc(Cl)c(Cl)c2)cc1,–,251,6,40,–
O=C(NCCN1CCNCC1)c1cccc(Oc2ncc(Cl)cc2NS(=O)(=O)c2ccc(Cl)c(Cl)c2)c1,–,2510,13,200,–
O=C(NCCN1CCCCC1)c1ccccc1Oc1ncc(Cl)cc1NS(=O)(=O)c1ccc(Cl)c(Cl)c1,–,1590,2,794,–
COc1cc(Oc2ccc(C(=O)NCCN3CCCCC3)cc2)c(NS(=O)(=O)c2ccc(Cl)c(C(F)(F)F)c2)cc1Cl,398,–,–,10,–
COc1cc(Oc2ccc(C(=O)NCCN3CCCC3)cc2)c(NS(=O)(=O)c2ccc(Cl)c(C(F)(F)F)c2)cc1Cl,398,–,–,4,–
O=C(NCCN1CCCC1)c1cccc(Oc2ncc(Cl)cc2NS(=O)(=O)c2ccc(Cl)c(Cl)c2)c1,–,1000,10,100,–
Cc1ncccc1Oc1ncc(Cl)cc1NS(=O)(=O)c1ccc(Cl)c(Cl)c1,–,1260,126,–,–
O=C(NCCN1CCCCC1)c1ccc(Oc2ccc(Cl)cc2NS(=O)(=O)c2ccc(Cl)c(C(F)(F)F)c2)cc1,631,–,–,10,–
O=C(NCCN1CCCCC1)c1cccc(Oc2ncc(Cl)cc2NS(=O)(=O)c2ccc(Cl)c(Cl)c2)c1,–,1260,16,79,–
O=C(NCCN1CCCC1)c1ccc(Oc2ccc(Cl)cc2NS(=O)(=O)c2ccc(Cl)c(C(F)(F)F)c2)cc1,501,–,–,2,–
Cc1cc(Oc2ccc(C(=O)NCCN3CCCCC3)cc2)c(NS(=O)(=O)c2ccc(Cl)c(C(F)(F)F)c2)cc1Cl,1260,–,–,16,–
O=C(NCCN1CCC(F)(F)C1)c1ccc(Oc2ccc(Cl)cc2NS(=O)(=O)c2ccc(Cl)c(C(F)(F)F)c2)cc1,3980,–,–,63,–
Cc1cc(C(=O)NCCN2CCCCC2)ccc1Oc1ccc(Cl)cc1NS(=O)(=O)c1ccc(Cl)c(C(F)(F)F)c1,2510,–,–,25,–
O=C(NCCN1CCCCC1)c1ccc(Oc2ccc(Cl)cc2NS(=O)(=O)c2ccc(Cl)c(Cl)c2)cc1,3160,–,–,63,–
O=C(NCCN1CCCC1)c1ccc(Oc2ncc(Cl)cc2NS(=O)(=O)c2ccc(Cl)c(Cl)c2)cc1,–,63,5,13,–
Cc1cc(Oc2ccc(C(=O)NCCN3CCCC3)cc2)c(NS(=O)(=O)c2ccc(Cl)c(C(F)(F)F)c2)cc1Cl,398,–,–,8,–
O=C(NCCN1CCCCC1)c1ccc(Oc2ncc(Cl)cc2NS(=O)(=O)c2ccc(Cl)c(C(F)(F)F)c2)cc1,398,–,–,3,IC50 [6]: > 10000 nM; Vd [15]: 1.9 L/kg; Activity (Mus musculus): 54%; bioavailability [16]: 10%; clearance [17]: 39 mL/min/kg; Cmax [18]: 624 ng/mL; Cmax [11]: 1520 ng/mL; half-life [19]: 0.9 h; logD [13]: 3.2; IC50 [14]: > 25100 nM
